Assay results as given in ChEMBL document CHEMBL1127424, “7-azetidinylquinolones as antibacterial agents. 2. Synthesis and biological activity of 7-(2,3-disubstituted-1-azetidinyl)-4-oxoquinoline- and -1,8-naphthyridine-3-carboxylic acids. Properties and structure-activity relationships of quinolones with an azetidine moiety” (J Med Chem, 1994).
Converted amounts (≈) assume the structure as drawn.

How the values were obtained:
Proteus vulgaris = assay: In vitro minimum inhibitory concentration for Proteus vulgaris ATCC 8427; assay type: functional
How it was run: (§1)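 Serial 2-fold agar dilution in Mueller Hinton medium, run alongside a reference quinolone. Inoculum adjusted to 10⁸ cfu/mL; compound range 0.007–16 μg/mL.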

Bacillus subtilis = assay: In vitro minimum inhibitory concentration for Bacillus subtilis ATCC 6633; assay type: functional; how it was run: as §1
Enterococcus faecalis = assay: In vitro minimum inhibitory concentration for Streptococcus faecalis ATCC 10541; assay type: functional; how it was run: as §1
Bacillus cereus = assay: In vitro minimum inhibitory concentration for Bacillus cereus ATCC 11778; assay type: functional; how it was run: as §1
[1] = HPLC capacity factor (k'); assay type: ADME
How it was run: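 Ion-pair reversed-phase HPLC on ODS-2 (10 μm) at 45 °C. Mobile phase: 10 mM sodium heptanesulfonate plus 50 mM KH2PO4 (pH 3.5)–methanol 45:55, 1 mL/min. Samples at 100 μg/mL in DMF, injected in duplicate, UV 280 nm. k' = (tR − t0)/t0.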

[2] = test system: Staphylococcus epidermidis; assay: In vitro minimum inhibitory concentration for Staphylococcus epidermidis ATCC 155-1; assay type: functional; how it was run: as §1
[3] = Solubility (buffer pH 7.4); assay type: physicochemical; conditions: read-out: S
How it was run: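 Excess solid shaken in 0.05 M phosphate buffer pH 7.4 for 24 h at 25 °C. Suspension filtered through 0.22 μm, discarding the first portion. Filtrate diluted in 0.1 N HCl or 0.1 N NaOH and read by UV at the compound's absorbance maximum.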

Staphylococcus aureus = assay: In vitro minimum inhibitory concentration for Staphylococcus aureus ATCC 25178; assay type: functional; how it was run: as §1
[4] = AUC (0-4 hr) ug/ml/h; assay type: ADME, cell-free; design: time < 4 hr; concentration or dose not given beside the values; conditions: plasma
How it was run: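 Mice dosed once orally at 50 mg/kg; blood taken from groups of six mice at 0.5, 1, 2 and 4 h. Serum drug assayed by disk agar diffusion bioassay (Bacillus subtilis ATCC 6633 on Seed Agar, 37 °C, 18 h), giving total activity.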

Mus musculus [5] = assay: Evaluation of efficacy on systemic infections Staphylococcus aureus HS-93, after oral administration in mice; assay type: functional
How it was run: (§2)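 Single oral dose given immediately after infection, one of four doses per group, chosen from in vitro activity. Survival scored after one week. ED50 (total mg/kg protecting 50%) interpolated from survival rates.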

Morganella morganii = assay: In vitro minimum inhibitory concentration for Morganella morganii ATCC 8019; assay type: functional; how it was run: as §1
Escherichia coli [6] = assay: In vitro minimum inhibitory concentration for Escherichia coli ATCC 10799; assay type: functional; how it was run: as §1
[7] = Measured ionization constant (pKa); assay type: physicochemical; conditions: read-out: pKa1
How it was run: (§3)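 Spectrophotometric titration at 20 ± 1 °C, 0.1 M ionic strength, pH varied with H2SO4 or NaOH made up in the compound stock. Absorbance followed at compound-specific wavelengths chosen from 200–400 nm scans. pKa1 and pKa2 taken as the inflection points of the two-step absorbance vs pH curve.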

Enterobacter cloacae = assay: In vitro minimum inhibitory concentration for Enterobacter cloacae ATCC 23355; assay type: functional
Mus musculus [8] = assay: Evaluation of efficacy on systemic infections Escherichia coli HM-42, after oral administration in mice; assay type: functional; how it was run: as §2
Mus musculus [9] = assay: Evaluation of efficacy on systemic infections Pseudomonas aeruginosa HS-116, after oral administration in mice; assay type: functional; how it was run: as §2
Klebsiella pneumoniae = assay: In vitro minimum inhibitory concentration to inhibit Klebsiella pneumoniae ATCC 10031; assay type: functional; how it was run: as §1
Pseudomonas aeruginosa = assay: In vitro minimum inhibitory concentration for Pseudomonas aeruginosa ATCC 10145; assay type: functional; how it was run: as §1
[10] = Dissociation constant (pKa); assay type: physicochemical; conditions: read-out: pKa2; how it was run: as §3
Escherichia coli [11] = assay: In vitro minimum inhibitory concentration to inhibit Escherichia coli ATCC 10799; assay type: functional
How it was run: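 Serial 2-fold agar dilution on Mueller Hinton medium, run alongside 1b as comparator. Inoculum adjusted to 10⁸ cfu/mL; compound range 0.007 to 16 μg/mL. Incubated 37 °C for 18 h. MIC taken as the lowest concentration preventing visible growth.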

Row | Compound | MIC (Proteus vulgaris) | MIC (Bacillus subtilis) | MIC (Enterococcus faecalis) | MIC (Bacillus cereus) | Log k' [1] | MIC [2] | solubility [3] | MIC (Staphylococcus aureus) | AUC [4] | MIC (Morganella morganii) | MIC (Escherichia coli [6]) | pKa [7] | MIC (Enterobacter cloacae) | MIC (Klebsiella pneumoniae) | MIC (Pseudomonas aeruginosa) | pKa [10] | MIC (Escherichia coli [11]) | ED50 (Mus musculus [5]) | ED50 (Mus musculus [8]) | ED50 (Mus musculus [9])
1 | C[C@H]1[C@H](N)CN1c1c(F)cc2c(=O)c(C(=O)O)cn(C3CC3)c2c1F | 0.06 µg/mL (≈ 0.172 µM) | 0.03 µg/mL (≈ 0.0859 µM) | 0.25 µg/mL (≈ 0.716 µM) | 0.06 µg/mL (≈ 0.172 µM) | 0.0755 | 0.06 µg/mL (≈ 0.172 µM) | 23.2 µg/mL (≈ 66.4 µM) | 0.06 µg/mL (≈ 0.172 µM) | 24500 ng·h/mL | 0.03 µg/mL (≈ 0.0859 µM) | 0.015 µg/mL (≈ 0.0429 µM) | 6.13 | 0.03 µg/mL (≈ 0.0859 µM) | 0.03 µg/mL (≈ 0.0859 µM) | 0.25 µg/mL (≈ 0.716 µM) | 8.35 | – | 9 mg/kg | 2 mg/kg | 22.1 mg/kg
2 | C[C@@H]1[C@@H](N(C)C)CN1c1cc2c(cc1F)c(=O)c(C(=O)O)cn2C1CC1 | 0.5 µg/mL (≈ 1.39 µM) | 0.06 µg/mL (≈ 0.167 µM) | 4 µg/mL (≈ 11.1 µM) | 0.5 µg/mL (≈ 1.39 µM) | 0.668 | 0.12 µg/mL (≈ 0.334 µM) | 96.3 µg/mL (≈ 268 µM) | 0.25 µg/mL (≈ 0.696 µM) | 12100 ng·h/mL | 0.5 µg/mL (≈ 1.39 µM) | 0.5 µg/mL (≈ 1.39 µM) | 6.29 | 0.5 µg/mL (≈ 1.39 µM) | 0.06 µg/mL (≈ 0.167 µM) | 4 µg/mL (≈ 11.1 µM) | 7.9 | – | 62.1 mg/kg | 4.5 mg/kg | 135 mg/kg
3 | C[C@@H]1[C@@H](N(C)C)CN1c1c(F)cc2c(=O)c(C(=O)O)cn(C3CC3)c2c1F | 0.25 µg/mL (≈ 0.662 µM) | 0.015 µg/mL (≈ 0.0397 µM) | 1 µg/mL (≈ 2.65 µM) | 1 µg/mL (≈ 2.65 µM) | 0.769 | 0.06 µg/mL (≈ 0.159 µM) | 97.1 µg/mL (≈ 257 µM) | 0.12 µg/mL (≈ 0.318 µM) | 23200 ng·h/mL | 0.25 µg/mL (≈ 0.662 µM) | 0.25 µg/mL (≈ 0.662 µM) | 6.08 | 0.12 µg/mL (≈ 0.318 µM) | 0.06 µg/mL (≈ 0.159 µM) | 2 µg/mL (≈ 5.3 µM) | 8.2 | – | 17.9 mg/kg | 3.1 mg/kg | 164 mg/kg
4 | CNC1(C)CN(c2cc3c(cc2F)c(=O)c(C(=O)O)cn3C2CC2)C1 | – | – | – | – | 0.0875 | – | 0.7 µg/mL (≈ 2.03 µM) | – | – | – | – | 6.47 | – | – | – | 8.65 | – | – | – | –
5 | CC1(N)CN(c2c(F)cc3c(=O)c(C(=O)O)cn(C4CC4)c3c2Cl)C1 | – | – | – | – | 0.1061 | – | 1.7 µg/mL (≈ 4.65 µM) | – | – | – | – | 6.08 | – | – | – | 8.45 | – | – | – | –

The next lines start with results.

Row | MIC (Proteus vulgaris) | MIC (Bacillus subtilis) | MIC (Enterococcus faecalis) | MIC (Bacillus cereus) | Log k' [1] | MIC [2] | solubility [3] | MIC (Staphylococcus aureus) | AUC [4] | MIC (Morganella morganii) | MIC (Escherichia coli [6]) | pKa [7] | MIC (Enterobacter cloacae) | MIC (Klebsiella pneumoniae) | MIC (Pseudomonas aeruginosa) | pKa [10] | MIC (Escherichia coli [11]) | Compound | ED50 (Mus musculus [5]) | ED50 (Mus musculus [8]) | ED50 (Mus musculus [9])
6 | 0.25 µg/mL (≈ 0.741 µM) | 0.06 µg/mL (≈ 0.178 µM) | 1 µg/mL (≈ 2.96 µM) | 0.25 µg/mL (≈ 0.741 µM) | 0.0145 | 0.12 µg/mL (≈ 0.356 µM) | – | 0.25 µg/mL (≈ 0.741 µM) | – | 0.06 µg/mL (≈ 0.178 µM) | – | – | 0.06 µg/mL (≈ 0.178 µM) | 0.015 µg/mL (≈ 0.0445 µM) | 1 µg/mL (≈ 2.96 µM) | – | 0.12 µg/mL (≈ 0.356 µM) | CCn1cc(C(=O)O)c(=O)c2cc(F)c(N3C[C@@H](N)[C@@H]3C)c(F)c21 | 5.1 mg/kg | 4 mg/kg | 56.3 mg/kg
7 | – | – | – | – | -0.0438 | – | 1.8 µg/mL (≈ 5.37 µM) | – | – | – | – | 6.12 | – | – | – | 8.2 | – | NC1CN(c2c(F)cc3c(=O)c(C(=O)O)cn(C4CC4)c3c2F)C1 | – | – | –
